Assay [1] deals with T1, SF3B subunit of the spliceosome (Homo sapiens, UniProt O75533+Q7RTV0). As to conditions: cited from earlier work.
Assay [2] addresses T1, SF3B subunit of the spliceosome. Kind of assay: In vitro splicing assay. The class given is biochemical. The settings on record: for reduction in splicing inhibitory potency compared to herboxidiene: relative to herboxidiene. A digest of the protocol:
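Radiolabeled RNA splicing substrate incubated in human cell nuclear extract with a dose range of test compound or DMSO control. RNA resolved by denaturing PAGE and bands quantified by phosphorimaging. Splicing efficiency is mRNA over total substrate RNA, normalised to DMSO. IC50 (half-maximal reduction of splicing versus DMSO) is from nonlinear regression, [inhibitor] vs normalised response, on three independent measurements, with 95% confidence intervals.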

The next assay relates to WI-38. As to conditions: human normal fibroblast cell line WI-38; cited from earlier work.
In the next assay the test system is human cells. The settings on record: cited from earlier work.

On to 5(R)-hydroxy herboxidiene [Compound 6], for which the “splicing inhibition relative to herboxidiene” value in assay [1] was “slightly lower splicing inhibition than herboxidiene”.

`C=C1CC[C@H](CC(=O)O)O[C@@H]1/C(C)=C/C=C/[C@@H](C)C[C@@]1(C)O[C@@H]1[C@H](C)[C@@H](OC)[C@@H](C)O` [Compound 12, 2-((2R,6S)-6-((S,2E,4E)-7-((2R,3R)-3-((2R,3R,4R)-4-hydroxy-3-methoxypentan-2-yl)-2-methyloxiran-2-yl)-6-methylhepta-2,4-dien-2-yl)-5-methylenetetrahydro-2H-pyran-2-yl)acetic acid] had a half-maximal inhibitory concentration (IC50) in assay [2] of 400 nM.

As for `CO[C@H]([C@@H](C)[C@H]1O[C@]1(C)C[C@H](C)/C=C/C=C(\C)[C@H]1O[C@@H](CC(=O)O)CC[C@H]1C)[C@@H](C)O` [Compound 13, 2-((2R,5R,6S)-6-((S,2E,4E)-7-((2R,3R)-3-((2R,3R,4R)-4-hydroxy-3-methoxypentan-2-yl)-2-methyloxiran-2-yl)-6-methylhepta-2,4-dien-2-yl)-5-methyltetrahydro-2H-pyran-2-yl)acetic acid], in assay [2], the IC50 was 2500 nM and the “reduction in splicing inhibitory potency compared to herboxidiene” value is recorded as “about 6 fold”.

In the case of `CO[C@H]([C@@H](C)[C@H]1O[C@]1(C)C[C@H](C)/C=C/C=C(\C)[C@H]1O[C@@H](CC(=O)O)CCC12CC2)[C@@H](C)O` [Compound 14, 2-((4S,6R)-4-((S,2E,4E)-7-((2R,3R)-3-((2R,3R,4R)-4-hydroxy-3-methoxypentan-2-yl)-2-methyloxiran-2-yl)-6-methylhepta-2,4-dien-2-yl)-5-oxaspiro[2.5]octan-6-yl)acetic acid], in assay [2], half-maximal inhibition (IC50) required 5200 nM. Further, the “loss of splicing inhibitory activity compared to gem-dimethyl derivative” value in assay [2] (relative to gem-dimethyl derivative 15) is listed as 5 fold.

In the case of `CO[C@H]([C@@H](C)[C@H]1O[C@]1(C)C[C@H](C)/C=C/C=C(\C)[C@H]1O[C@@H](CC(=O)O)CCC1(C)C)[C@@H](C)O` [Compound 15, 2-((2R,6S)-6-((S,2E,4E)-7-((2R,3R)-3-((2R,3R,4R)-4-hydroxy-3-methoxypentan-2-yl)-2-methyloxiran-2-yl)-6-methylhepta-2,4-dien-2-yl)-5,5-dimethyltetrahydro-2H-pyran-2-yl)acetic acid], in assay [2], the “reduction in splicing inhibitory potency compared to herboxidiene” value worked out at 3 fold.

With `CO[C@H]([C@@H](C)[C@H]1O[C@]1(C)C[C@H](C)/C=C/C=C(\C)[C@H]1O[C@@H](CC(=O)O)CC[C@@H]1C)[C@@H](C)O` [herboxidiene], the cell cycle arrest entry with WI-38 was “induces both G1 and G2/M cell cycle arrest”.

Turning to C6 desmethyl herboxidiene [Compound 8], the splicing inhibitory activity result in assay [1] is recorded as “slightly lower splicing inhibitory activity”. Besides, the “anticancer activity in human cells” value in the assay on human cells is given as “slightly lower”.

The values are drawn from PMC8911528 (Organic & biomolecular chemistry, 2021).
